Assay results published in ChEMBL document CHEMBL1149811, “Synthesis of novel 4,6-disubstituted quinazoline derivatives, their anti-inflammatory and anti-cancer activity (cytotoxic) against U937 leukemia cell lines” (Eur J Med Chem, 2008).
≈ marks a conversion by molar mass, not a printed value.

Tests used:
Rattus norvegicus [1] = assay: Antiinflammatory activity in Wistar rat assessed as inhibition of carrageenan-induced paw edema at 100 mg/kg, po; format: functional
Summary of the method: (§1)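 Male Wistar rats, fasted overnight, three per group. Given orally as 1% gum acacia suspension (test 100 mg/kg, indomethacin 10 mg/kg; controls vehicle). One hour later, 0.1 ml of 1% carrageenan injected sub-plantar into left hind paw. Paw volume measured by digital plethysmometer before carrageenan and at 3 h. Percent inhibition per rat versus mean control paw volume, reported as mean ± SE.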

U-937 = assay: Cytotoxicity against human U937 cells after 2 days by MTT assay; format: functional, cell-based; conditions: U-937, 48 h
Summary of the method: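 U937 human histocytic lymphoma cells grown in RPMI-1640 with 10% FBS at 37 °C under CO2. Seeded at 2 × 10^4 cells/well and compounds added after 24 h. Viability read after two days by MTT (4 h at 37 °C, formazan dissolved in DMSO, absorbance 570 nm). Percent inhibition versus untreated control; IC50 (50% cell-number decrease) by linear regression; mean ± SE of four observations.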

Rattus norvegicus [2] = assay: Antiinflammatory activity in Wistar rat assessed as inhibition of carrageenan-induced paw edema at 10 mg/kg, po; format: functional; summary of the method: as §1

| SMILES | inhibition in vivo at 100 mg/kg (Rattus norvegicus [1]) [%] | IC50 (U-937) [µg/mL] | inhibition in vivo at 10 mg/kg (Rattus norvegicus [2]) [%] |
| --- | --- | --- | --- |
| O=C(O)[C@H](Cc1c[nH]c2ccccc12)Nc1nc(-c2ccccc2)nc2ccc(I)cc12 | 0 | 46.1 (≈ 86.3 µM) | – |
| O=C(O)[C@H](Cc1c[nH]c2ccccc12)Nc1nc(-c2ccccc2)nc2ccccc12 | 1.8 | 74.8 (≈ 183 µM) | – |
| O=C(O)CNc1nc(-c2ccccc2)nc2ccccc12 | 0 | – | – |
| O=C(O)CNc1nc(-c2ccccc2)nc2ccc(Br)cc12 | 0 | – | – |
| O=C(O)CNc1nc(-c2ccccc2)nc2ccc(I)cc12 | 0 | – | – |
| C[C@H](Nc1nc(-c2ccccc2)nc2ccc(I)cc12)C(=O)O | 6.5 | – | – |
| O=C(O)[C@H](Cc1ccccc1)Nc1nc(-c2ccccc2)nc2ccc(Br)cc12 | 0 | 50.4 (≈ 112 µM) | – |
| CC[C@H](C)[C@H](Nc1nc(-c2ccccc2)nc2ccccc12)C(=O)O | 4.1 | 121 (≈ 360 µM) | – |
| CC[C@H](C)[C@H](Nc1nc(-c2ccccc2)nc2ccc(Br)cc12)C(=O)O | 0 | 32 (≈ 77.3 µM) | – |
| CC[C@H](C)[C@H](Nc1nc(-c2ccccc2)nc2ccc(I)cc12)C(=O)O | 0 | 52.4 (≈ 114 µM) | – |
| O=C(O)[C@H](Cc1ccccc1)Nc1nc(-c2ccccc2)nc2ccccc12 | 0 | – | – |
| O=C(O)[C@H](Cc1c[nH]c2ccccc12)Nc1nc(-c2ccccc2)nc2ccc(Br)cc12 | 0 | 37.9 (≈ 77.8 µM) | – |
| C[C@H](Nc1nc(-c2ccccc2)nc2ccccc12)C(=O)O | 9.3 | – | – |
| C[C@H](Nc1nc(-c2ccccc2)nc2ccc(Br)cc12)C(=O)O | 0 | 104 (≈ 280 µM) | – |
| O=C(O)[C@H](Cc1ccccc1)Nc1nc(-c2ccccc2)nc2ccc(I)cc12 | 3.7 | 16.1 (≈ 32.5 µM) | – |
| COc1cc([C@@H]2c3cc4c(cc3[C@@H](O[C@@H]3O[C@@H]5CO[C@@H](C)O[C@H]5[C@H](O)[C@H]3O)[C@H]3COC(=O)[C@H]23)OCO4)cc(OC)c1O [ETOPOSIDE] | – | 10.6 (≈ 17.9 µM) | – |
| COc1ccc2c(c1)c(CC(=O)O)c(C)n2C(=O)c1ccc(Cl)cc1 [INDOMETHACIN] | – | – | 48 |
